A selection: hits, their analogues and other compounds. The true share with any hit is near 1.5%.
RBBP9 inhibitor = blocks human serine hydrolase RBBP9 | O75884 | recombinant RBBP9, FP-Rh probe fluorescence polarization | inhibition, % at 7.94 µM | hit rate 0.2% among 220,000;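 active means inhibition above the campaign mean of all tested compounds plus 3 SD, cut at about 14% in these data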;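 further: plate controls were DMSO wells with RBBP9 for no effect and wells lacking RBBP9 protein for full effect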
Target sequence (O75884 whole entry, looked up): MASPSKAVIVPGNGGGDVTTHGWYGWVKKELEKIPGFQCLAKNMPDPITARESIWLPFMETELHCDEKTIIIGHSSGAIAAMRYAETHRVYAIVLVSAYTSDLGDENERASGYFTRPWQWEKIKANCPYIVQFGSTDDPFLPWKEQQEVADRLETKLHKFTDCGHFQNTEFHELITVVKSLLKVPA
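system = RBBP9 protein | input = RBBP9 at 2.5 µM in dispensed solution, before mixing | measured by = fluorescence polarization (mP), excitation 525 nm, emission 598 nm | incubation = enzyme-compound preincubation 30 min, then probe labeling 45 min, 25 °C | buffer or medium = Tris-NaCl-Pluronic buffer, pH 8.0 | compound = single dose 7.94 µM | also added = FP-Rh probe, 375 nM dispensing solution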
PKD1 kinase inh = blocks activity of human protein kinase D1; PKD1 kinase fluorescence polarization assay; hit rate 0.056% among 200,000; Q15139; inhibition, % (test concentration not listed); AID 797; in the data active means inhibition above about 50%
PP5 inh = inhibitors of human protein phosphatase 5 (PP5); P53041; purified PP5c, OMFP substrate fluorescence; inhibition, % at 6.7 µM; hit rate 0.18% among 320,000; AID 1987;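 active means inhibition above the campaign's mean inhibition across all tested compounds plus 3 SD, cut at about 9.5% in these data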;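 further: 0% = DMSO only and 100% = 100 µM cantharidin control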
Hsp70 activator = transcriptional activators of Hsp70. activation, % at 10 µM. AID 1203. hit rate 0.04% among 200,000. HeLa Hsp70 promoter luciferase reporter, luminescence; scaled: vehicle 0, proteasome-inhibitor control 100%;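 active means activation above the mean across all tested compounds plus 3 SD, cutoff set per campaign, cut at about 5.5% in these data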;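 further: 100% = MG132 at 30 µM as the positive control and 0% = DMSO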
PP1 counter = counter-screen for PP5 inhibitors: inhibitors of human PP1-alpha. purified PP1alpha, OMFP fluorescence. inhibition, % at 6.7 µM. hit rate 0.9% among 320,000;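 active means inhibition above the mean inhibition of all tested compounds plus 3 SD, computed separately for each screening campaign, cut at about 15% in these data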
Target sequence (P62136 whole entry, looked up): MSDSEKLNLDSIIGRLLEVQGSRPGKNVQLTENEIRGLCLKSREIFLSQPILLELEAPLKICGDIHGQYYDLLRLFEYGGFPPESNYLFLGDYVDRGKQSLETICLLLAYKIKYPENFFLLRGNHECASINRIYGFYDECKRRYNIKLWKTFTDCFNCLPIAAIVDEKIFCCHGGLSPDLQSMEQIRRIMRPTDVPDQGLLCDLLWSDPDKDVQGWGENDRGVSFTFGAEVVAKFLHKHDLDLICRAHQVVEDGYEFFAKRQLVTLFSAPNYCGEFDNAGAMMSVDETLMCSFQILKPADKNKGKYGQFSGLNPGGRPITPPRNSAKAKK
p97 inhibitor = blocks human p97 ATPase activity. P55072. recombinant p97 ATPase, Kinase-Glo ATP luminescence, 3 h. inhibition, % at 8 µM. hit rate 0.42% among 220,000; in the data active means inhibition above about 15%;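 further: 0% = DMSO vehicle and 100% = wells lacking enzyme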
PP1 inh confirm = confirmation of human PP1 phosphatase inhibitors; purified PP1alpha, OMFP substrate fluorescence; inhibition, % at 6.7 µM; hit rate 52% among 1,900; shares compounds with PP1 counter; AID 2358;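 active means mean PP1 inhibition above a set limit taken from the earlier primary screen, cut at about 15% in these data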
PP5 inh counter = counter-screen for PP1 inhibitors: human PP5 phosphatase inhibition | inhibition, % at 6.7 µM | shares compounds with PP1 counter | purified PP5c, OMFP fluorescence | hit rate 4% among 1,900;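 active means mean PP5 inhibition over triplicate wells above about 9.5% taken from the earlier PP1 screen, limit read from the data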
* hit, by the source's call; nt = not tested or not shown.

SMILES	RBBP9 inhibitor	PKD1 kinase inh	PP5 inh	Hsp70 activator	PP1 counter	p97 inhibitor	PP1 inh confirm	PP5 inh counter
CN(C)c1ccc(C(=O)c2ccccc2C(=O)O)c(O)c1	-2	0	3	-1	-3	-3	nt	nt
N#Cc1c(N2CCCC(O)C2)nc(N)c2c(N)nc3c(c12)CC(=O)N3C12CC3CC(CC(C3)C1)C2 (stereo unspecified)	1	3	14*	0	19*	6	9	57*
CC(=O)c1ccc(S(=O)(=O)N2CCN(c3nc(-c4cccnc4)nc4ccccc34)CC2)cc1	nt	nt	2	nt	14	nt	nt	nt
O=C(Nc1ccc(F)cc1)Nc1csc2ccccc12	-1	nt	2	nt	0	6	nt	nt
S=c1[nH]nc(-c2cc(-c3ccccc3)n[nH]2)n1/N=C/c1ccc(Br)s1	-1	nt	-2	nt	28*	-1	33*	-2
O=C(N/N=C/c1cc(Br)cc([N+](=O)[O-])c1O)c1ccc(NC(=O)c2ccc(F)cc2)cc1	nt	nt	3	nt	22*	nt	35*	0
c1ccc2c(c1)CCN2CCN1CCc2ccccc21	6	-10	1	0	13	4	nt	nt
CCCCCCCCC(=O)N/N=C/c1ccccn1	4	5	3	0	-1	6	nt	nt
O=C(c1ccc2c(=O)n(Cc3ccccc3)c(=S)[nH]c2c1)N1CCOCC1	nt	nt	0	nt	1	nt	nt	nt
CS(=O)(=O)c1ccccc1-c1nnc(NC(=O)COc2ccc(Cl)cc2)o1	nt	nt	0	nt	0	nt	nt	nt
Nc1cc2nc3ccccc3oc-2cc1=O	8	nt	4	nt	19*	9	2	7
CCc1cc(=O)n2[nH]c(-c3ccccc3)c(-c3ccccc3)c2n1	nt	nt	2	nt	22*	nt	21*	-1
CCCCOc1ccc(/C=N/Nc2cc(N3CCOCC3)nc(C)n2)cc1	nt	nt	5	nt	3	nt	nt	nt
Cc1ccc(C)n1-c1ccc(-c2nnco2)cc1	0	-4	0	0	24*	0	1	-3
C#CCOCCOCCOCCNc1nc(N2CCOCC2)nc(N2CCN(C(=O)CCCCCCCCCCNC(=O)[C@@H]([C@H](C)CC)n3cc(CCCCCN)nn3)CC2)n1	nt	nt	0	nt	11	nt	nt	nt
CNc1cc(CSC)nc(SCc2ccc(Cl)c(Cl)c2)n1	-10	-2	6	0	25*	-10	10	3
O=C1N=C(N2CCN(c3cccc4ccccc34)CC2)S/C1=C/c1cccs1	-3	1	3	0	24*	5	19*	-3
COc1ccc(/C=C/C(=O)NC(=S)Nc2cc([N+](=O)[O-])ccc2O)cc1OC	7	-8	2	0	43*	10	39*	-2
O=C(/C=C/c1cccs1)Nc1ccc(N2CCOCC2)c(S(=O)(=O)Nc2ccccc2Cl)c1	-51	-3	1	0	6	5	nt	nt
COc1ccc(NC(=O)CN(C)C(=O)c2c(C)nn(-c3ccccc3)c2Cl)cc1	nt	nt	-2	nt	20*	nt	-3	0
COCCn1c(C)cc(C2=NNC(=Nc3ccccc3F)SC2)c1C	0	-1	1	0	12	-3	nt	nt
O=C(Nc1nc(-c2ccccn2)cs1)c1ccc(F)c(S(=O)(=O)N2CCOCC2)c1	nt	nt	7	nt	30*	nt	37*	2
Cc1cc(-c2csc(NC(=O)C3=COCCO3)n2)c(C)n1C	nt	nt	-2	nt	13	nt	nt	nt
Cc1ccc(-c2ccc(SCC(=O)Nc3ccc4c(c3)OCCO4)nn2)cc1	-3	-4	2	0	38*	-4	-3	-2
O=C(Nc1nc(-c2cc(Cl)sc2Cl)cs1)c1ccc(Br)s1	-1	0	1	0	-9	3	nt	nt
SMILES	RBBP9 inhibitor	PKD1 kinase inh	PP5 inh	Hsp70 activator	PP1 counter	p97 inhibitor	PP1 inh confirm	PP5 inh counter
CCNC(C(=O)c1c[nH]c2c(CC)cccc12)c1ccccc1 (stereo unspecified)	nt	nt	-1	nt	5	nt	nt	nt
COc1ccc(-c2cc3nc4ccccc4n3c(N)c2C#N)cc1	-6	nt	-5	nt	18*	14	17*	-4
COc1cc(CN2CCNC(=O)C2CC(=O)NCc2csc(C(C)C)n2)cc(OC)c1 (stereo unspecified)	-5	1	3	0	0	-3	nt	nt
Cc1ccc(Nc2c(-c3ccccn3)nc3ccc(C)cn23)cc1	-2	-1	5	-1	71*	-5	42*	1
CCCCCCCCC/C(=N\O)c1ccccn1	-11	-2	5	1	32*	-6	28*	-5
CC(=O)C1=C(O)C(=O)N(c2cccc(Br)c2)C1c1ccc(Br)cc1 (stereo unspecified)	nt	nt	1	nt	29*	nt	25*	-3
Nc1nc(N)c(N=Nc2ccc(SCC(=O)O)cc2)c(=O)[nH]1	2	nt	0	nt	1	5	nt	nt
Cc1ccc(N2CC(C(=O)OCC(=O)NNC(=O)c3ccccc3)CC2=O)cc1 (stereo unspecified)	nt	nt	-1	nt	35*	nt	-3	-3
COc1cccc(CN2C(=O)C3CCCN3c3ccc(S(=O)(=O)N4CCOCC4)cc32)c1 (stereo unspecified)	1	-1	2	0	26*	4	25*	0
CCN(Cc1cccs1)C(=O)CN1C(=O)NC(c2ccccc2)(c2ccccc2)C1=O	nt	nt	1	nt	1	nt	nt	nt
O=C(CSc1nnc(SCc2cccc3ccccc23)s1)N/N=C/c1c[nH]c2ccccc12	-2	4	5	0	3	-1	nt	nt
COc1cc(/C=C2\C(C)=C(C#N)c3nc(N)c(C#N)c(C)c32)ccc1OCC(=O)O	-6	nt	3	nt	30*	5	7	0
C#CCOCCOCCOCCNc1nc(N2CCN(C(=O)CCCCCCCCCCNC(=O)[C@@H](CCSC)n3cc(CCO)nn3)CC2)nc(N2CCN(C(=O)CCCCCCCCCCNC(=O)[C@H](CCSC)n3cc(CCO)nn3)CC2)n1	nt	nt	3	nt	23*	nt	4	2
Cc1cc(C(=O)COC(=O)CC2Sc3ccccc3NC2=O)c(C)n1-c1ccccc1 (stereo unspecified)	-12	4	3	0	23*	-8	9	-2
Cc1cc(C)nc(SCc2nnc(SCC(=O)Nc3c(C)cccc3C)o2)n1	-6	0	-11	1	7	-2	nt	nt
CCCOc1ccc(C(=O)NC(=S)NNC(=O)c2c(-c3ccccc3)noc2C)cc1	-3	nt	3	nt	18*	9	1	-1
O=C(CSc1nnc(COc2ccccc2)n1-c1ccccc1)c1ccccc1	-6	-3	1	0	1	-7	nt	nt
O=C(Nc1ccc(Cl)c(Cl)c1)Nc1ccc(N2CCCC2)c(S(=O)(=O)Nc2ccccc2Cl)c1	0	-8	3	0	18*	2	14	0
C=CCn1c(=NC(=O)c2ccc(S(=O)(=O)N3CCc4ccccc4C3)cc2)sc2cc(S(N)(=O)=O)ccc21	-18	-6	-1	0	2	9	nt	nt
